# Results from ChEMBL document CHEMBL3585325, “Discovery of (1R,2S)-2-{[(2,4-Dimethylpyrimidin-5-yl)oxy]methyl}-2-(3-fluorophenyl)-N-(5-fluoropyridin-2-yl)cyclopropanecarboxamide (E2006): A Potent and Efficacious Oral Orexin Receptor Antagonist” (J Med Chem, 2015).
# Key:
# [1] = biological target: T1, Orexin receptor type 2 (Homo sapiens, UniProt O43614); experiment: Binding affinity to human OX2R by radioligand displacement binding assay
# T1 sequence (O43614 whole entry): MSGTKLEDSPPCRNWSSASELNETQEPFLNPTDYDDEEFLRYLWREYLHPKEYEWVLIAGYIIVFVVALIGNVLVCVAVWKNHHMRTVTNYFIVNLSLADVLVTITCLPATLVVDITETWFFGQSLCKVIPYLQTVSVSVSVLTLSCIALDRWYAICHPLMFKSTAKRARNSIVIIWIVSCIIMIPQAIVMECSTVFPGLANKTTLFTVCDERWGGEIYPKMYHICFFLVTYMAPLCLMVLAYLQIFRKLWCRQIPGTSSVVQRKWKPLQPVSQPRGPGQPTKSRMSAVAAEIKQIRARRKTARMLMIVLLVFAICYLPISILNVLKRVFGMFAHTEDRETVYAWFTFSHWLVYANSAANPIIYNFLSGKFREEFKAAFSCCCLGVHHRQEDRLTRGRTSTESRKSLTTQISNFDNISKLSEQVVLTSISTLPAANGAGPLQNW
# [2] = biological target: T2, Orexin/Hypocretin receptor type 1 (Homo sapiens, UniProt O43613); experiment: Binding affinity to human OX1R by radioligand displacement binding assay
# T2 sequence (O43613 whole entry): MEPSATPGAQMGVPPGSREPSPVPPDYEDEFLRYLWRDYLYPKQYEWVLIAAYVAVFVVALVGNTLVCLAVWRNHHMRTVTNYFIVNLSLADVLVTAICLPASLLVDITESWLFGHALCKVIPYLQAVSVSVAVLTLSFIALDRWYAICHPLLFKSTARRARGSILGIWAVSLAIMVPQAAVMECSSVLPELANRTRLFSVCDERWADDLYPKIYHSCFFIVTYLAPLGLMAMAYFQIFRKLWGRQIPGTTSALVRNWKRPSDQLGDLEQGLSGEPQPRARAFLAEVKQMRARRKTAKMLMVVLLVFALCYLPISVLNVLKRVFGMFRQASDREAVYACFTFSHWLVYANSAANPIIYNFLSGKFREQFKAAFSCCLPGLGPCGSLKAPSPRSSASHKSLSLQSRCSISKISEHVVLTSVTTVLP
# Outline: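 Ki values come from single experiments run in triplicate.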
# [3] = Aqueous solubility of the compound in Dulbecco's phosphate buffered saline at pH 7.4 by DMSO solution precipitation method; format: physicochemical
# Outline: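 Solubility in Dulbecco's PBS at pH 7.4, measured at room temperature by precipitation from a DMSO solution.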
# [4] = biological target: CYP3A (Homo sapiens, UniProt P08684+P20815+P24462+Q9HB55); experiment: Time dependent inhibition of CYP3A in human liver microsomes assessed as enzyme activity using midazolam as substrate at 10 uM incubated for 30 mins prior to substrate addition for 10 mins by LC-MS/MS analysis; format: ADME; set-up: scale not given: the % may be the effect or the level left; details: probe midazolam, read-out: Activity
# Outline: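 Test compound at 10 μM preincubated 30 min at 37 °C with human liver microsomes (0.2 mg/mL), with or without an NADPH-generating system. Mixture then diluted 10-fold into a marker-substrate cocktail plus NADPH system and incubated 10 min at 37 °C. Midazolam served as the CYP3A probe. Metabolites measured by LC−MS/MS. Result is the residual activity with NADPH relative to without, as % of control.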
# [5] = Activity at P-gp (unknown origin) assessed as corrected flux ratio; format: ADME; details: human
# Outline: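 Reported as corrected flux ratio, i.e. the MDR1 flux ratio divided by the PK1 flux ratio.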
# [6] = biological target: Voltage-gated inwardly rectifying potassium channel KCNH2 (Homo sapiens, UniProt Q12809); experiment: Inhibition of human ERG
# [7] = test system: Mus musculus; experiment: Sleep promoting activity in C57BL/6NCrlCrlj mouse assessed as reduction in wakefulness time at 30 mg/kg, po administered immediately prior to beginning of dark cycle measured during first 3 hrs after drug administration by electroencephalogram/electromyogram analysis (reference value: 116.7 min); format: functional
# Outline: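 Male C57BL/6NCrlCrlj mice implanted with EEG/EMG electrodes were dosed orally in 10% Cremophor EL, 5% DMSO in saline just before lights-off (ZT12) and recorded from ZT12 to ZT20. Group sizes were n=6 dosed and n=7 vehicle. Stages were scored by software with blinded visual confirmation; cumulative first-3-h times are mean with SEM. Dunnett's test was run after one-way ANOVA.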
# Sequence of Voltage-gated inwardly rectifying potassium channel KCNH2 (Q12809 whole entry): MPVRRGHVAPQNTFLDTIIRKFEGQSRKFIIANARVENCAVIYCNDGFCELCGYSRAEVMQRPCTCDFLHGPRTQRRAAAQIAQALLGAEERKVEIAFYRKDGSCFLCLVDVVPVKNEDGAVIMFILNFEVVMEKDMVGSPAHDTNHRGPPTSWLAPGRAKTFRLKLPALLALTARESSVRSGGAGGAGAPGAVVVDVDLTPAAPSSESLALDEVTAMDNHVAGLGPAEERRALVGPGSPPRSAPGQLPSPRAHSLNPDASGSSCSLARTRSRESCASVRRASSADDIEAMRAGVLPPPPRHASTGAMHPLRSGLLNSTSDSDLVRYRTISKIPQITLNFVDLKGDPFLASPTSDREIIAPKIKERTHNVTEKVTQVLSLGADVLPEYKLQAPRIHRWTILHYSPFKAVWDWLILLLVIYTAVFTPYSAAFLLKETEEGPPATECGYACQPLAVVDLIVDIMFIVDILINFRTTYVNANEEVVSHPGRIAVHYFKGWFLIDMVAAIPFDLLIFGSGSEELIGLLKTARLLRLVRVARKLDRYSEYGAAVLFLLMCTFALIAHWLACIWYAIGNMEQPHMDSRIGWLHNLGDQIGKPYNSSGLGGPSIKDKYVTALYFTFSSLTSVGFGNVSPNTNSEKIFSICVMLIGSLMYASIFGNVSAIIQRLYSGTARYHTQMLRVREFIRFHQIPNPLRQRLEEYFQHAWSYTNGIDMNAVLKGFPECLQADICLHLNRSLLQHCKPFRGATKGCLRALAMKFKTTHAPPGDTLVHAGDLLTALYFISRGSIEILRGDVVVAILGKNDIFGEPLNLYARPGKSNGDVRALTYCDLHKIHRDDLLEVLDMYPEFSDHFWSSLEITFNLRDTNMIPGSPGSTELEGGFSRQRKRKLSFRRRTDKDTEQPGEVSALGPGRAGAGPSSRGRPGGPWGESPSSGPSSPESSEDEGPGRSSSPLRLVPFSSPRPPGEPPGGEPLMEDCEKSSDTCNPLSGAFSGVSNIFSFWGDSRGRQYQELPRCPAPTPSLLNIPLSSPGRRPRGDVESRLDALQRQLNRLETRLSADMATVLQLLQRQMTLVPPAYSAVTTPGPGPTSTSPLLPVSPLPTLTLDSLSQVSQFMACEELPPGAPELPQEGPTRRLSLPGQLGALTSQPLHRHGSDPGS
Structure (SMILES),Ki [1] [nM],Ki [2] [nM],solubility kinetic [3] [µM],"activity at 10 min, 10 µM [4] [%]",Ratio [5],IC50 [6] [nM],Time [7] [min]
CCn1cc(OC[C@]2(c3ccccc3)C[C@@H]2C(=O)Nc2ccc(C#N)cn2)c(C)n1,> 2000,> 2000,–,–,–,–,–
CCn1cc(OC[C@@]2(c3ccccc3)C[C@H]2C(=O)Nc2ccc(C#N)cn2)c(C)n1,8,171,64,93,0.9,–,–
Cc1ncc(OC[C@@]2(c3ccccc3)C[C@H]2C(=O)Nc2ccc(C#N)cn2)c(C)n1,49,2490,80,96,2.7,–,–
CCc1nc(C)ncc1OC[C@@]1(c2ccccc2)C[C@H]1C(=O)Nc1ccc(C#N)cn1,7,121,44,91,2.1,–,–
Cc1cnc(OC[C@@]2(c3ccccc3)C[C@H]2C(=O)Nc2ccc(C#N)cn2)c(C)n1,21,73,47,97,1.3,–,–
COCc1nc(C)ncc1OC[C@@]1(c2ccccc2)C[C@H]1C(=O)Nc1ccc(C#N)cn1,9,43,93,92,4,–,–
Cc1ncc(OC[C@@]2(c3ccccc3)C[C@H]2C(=O)Nc2ccccn2)c(C)n1,80,1020,–,99,1.9,–,–
Cc1ncc(OC[C@@]2(c3ccccc3)C[C@H]2C(=O)Nc2cccnc2)c(C)n1,50,391,–,104,4.4,–,–
Cc1ncc(OC[C@@]2(c3ccccc3)C[C@H]2C(=O)Nc2ccncc2)c(C)n1,163,1580,–,110,6,–,–
Cc1ncc(OC[C@@]2(c3ccccc3)C[C@H]2C(=O)Nc2ccc(F)cn2)c(C)n1,7,137,92,87,1.7,7700,72.3
Cc1ncc(OC[C@@]2(c3ccccc3)C[C@H]2C(=O)Nc2cccc(F)n2)c(C)n1,56,138,–,94,1.4,–,–
Cc1ncc(OC[C@@]2(c3ccccc3)C[C@H]2C(=O)Nc2ccc(Cl)cn2)c(C)n1,2,39,–,88,1.3,–,68.2
Cc1ccc(NC(=O)[C@@H]2C[C@@]2(COc2cnc(C)nc2C)c2ccccc2)nc1,34,124,–,22,1.3,–,–
Cc1ccnc(NC(=O)[C@@H]2C[C@@]2(COc2cnc(C)nc2C)c2ccccc2)c1,29,224,–,90,1.5,–,–
Cc1ncc(OC[C@@]2(c3ccccc3)C[C@H]2C(=O)Nc2cc(C)c(F)cn2)c(C)n1,4,6,51,89,–,–,67.1
COc1cc(NC(=O)[C@@H]2C[C@@]2(COc2cnc(C)nc2C)c2ccccc2)ncc1F,6,3,–,86,1.6,–,–
Cc1ncc(OC[C@@]2(c3ccccc3F)C[C@H]2C(=O)Nc2ccc(F)cn2)c(C)n1,17,81,–,77,1.4,5900,–
Cc1ncc(OC[C@@]2(c3ccc(F)cc3)C[C@H]2C(=O)Nc2ccc(F)cn2)c(C)n1,8,39,–,85,1.3,2200,–
Cc1ncc(OC[C@@]2(c3cc(F)cc(F)c3)C[C@H]2C(=O)Nc2ccc(F)cn2)c(C)n1,3,7,–,62,1.5,4800,–
Cc1ncc(OC[C@@]2(c3ccc(F)c(F)c3)C[C@H]2C(=O)Nc2ccc(F)cn2)c(C)n1,4,14,–,75,–,–,–
Cc1ncc(OC[C@@]2(c3cccc(F)c3)C[C@H]2C(=O)Nc2cc(C)c(F)cn2)c(C)n1,4,2,46,83,1.4,> 10000,–
Cc1ccc(OCC2(c3ccccc3)CC2C(=O)Nc2ccc(C#N)cn2)c(C)n1 (racemic),222,938,22,34,–,–,–
Cc1cc(OCC2(c3ccccc3)CC2C(=O)Nc2ccc(C#N)cn2)cc(C)n1 (racemic),> 2000,> 2000,–,94,–,–,–
Cc1nn(C)cc1OCC1(c2ccccc2)CC1C(=O)Nc1ccc(C#N)cn1 (racemic),204,> 2000,85,85,–,–,–
CCn1cc(OCC2(c3ccccc3)CC2C(=O)Nc2ccc(C#N)cn2)c(C)n1 (racemic),10,391,78,84,1.5,–,–
